Measurements from ChEMBL document CHEMBL1149907, “Phenolic glycosides from the filamentous fungus Acremonium sp. BCC 14080” (J Nat Prod, 2008).

Key:
Plasmodium falciparum = assay: Antimalarial activity against Plasmodium falciparum K1 by microculture radioisotope assay; assay type: functional, organism-based
Summary of the method: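 Radioisotope microculture assay of P. falciparum K1 growth, with dihydroartemisinin as the reference antimalarial. IC50 reported as mean ± SD, n = 3.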

Human alphaherpesvirus 1 = assay: Antiviral activity against HSV1 by colorimetric method; assay type: functional, organism-based
Summary of the method: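 HSV-1 inhibition read by a colorimetric method, with acyclovir as the reference compound. IC50 reported as mean ± SD, n = 3.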

KB = assay: Cytotoxicity against human KB cells by colorimetric method; assay type: functional, cell-based
Summary of the method: (§1)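 Colorimetric cytotoxicity read-out, with ellipticine as the reference compound. Cell types: KB (oral human epidermal carcinoma), BC (human breast cancer), NCI-H187 (human small-cell lung cancer) and Vero (African green monkey kidney fibroblast). IC50 reported as mean ± SD, n = 3.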

[1] = Cytotoxicity against human BC cells by colorimetric method; assay type: functional, cell-based; summary of the method: as §1
NCI-H187 = assay: Cytotoxicity against human NCI-H187 cells by colorimetric method; assay type: functional, cell-based; summary of the method: as §1
Vero = assay: Cytotoxicity against African green monkey Vero cells by colorimetric method; assay type: cell-based; details: Chlorocebus sabaeus; summary of the method: as §1

SMILES | IC50 (Plasmodium falciparum) [µM] | IC50 (Human alphaherpesvirus 1) [µM] | IC50 (KB) [µM] | IC50 [1] [µM] | IC50 (NCI-H187) [µM] | IC50 (Vero) [µM]
CCCCCCCc1cc(O)cc(OC(=O)c2c(CCCCCCC)cc(O)cc2O[C@@H]2O[C@H](CO)[C@H](O)[C@H](O)[C@H]2O)c1 | > 10 | 7.2 | > 25 | 4.4 | 13.9 | 43.2
CCCCCCCc1cc(O)cc(OC(=O)c2c(O)cc(O)cc2CCCCCCC)c1 | 9.9 | > 100 | 13 | 8.8 | 13.6 | 34.3
Nc1nc2c(ncn2COCCO)c(=O)[nH]1 [ACYCLOVIR] |  | 10.2 |  |  |  | 
Cc1c2ccncc2c(C)c2c1[nH]c1ccccc12 [ELLIPTECINE] |  |  | 1.99 | 0.49 | 1.71 | 10.2

Second part, led by results:

IC50 (Plasmodium falciparum) [µM] | IC50 (Human alphaherpesvirus 1) [µM] | SMILES | IC50 (KB) [µM] | IC50 [1] [µM] | IC50 (NCI-H187) [µM] | IC50 (Vero) [µM]
> 10 | > 50 | CCCCCCCc1cc(O)cc(OC(=O)c2c(CCCCCCC)cc(O)cc2O[C@@H]2O[C@H](CO[C@@H]3O[C@H](CO)[C@H](O)[C@H](O)[C@H]3O)[C@H](O)[C@H](O)[C@H]2O)c1 | > 25 | 20.2 | > 25 | 32.1
> 25 | > 100 | CCCCCCCc1cc(O)cc(O[C@@H]2O[C@H](CO)[C@@H](OC)[C@H](O)[C@H]2O)c1 | > 50 | > 50 | > 50 | > 100
0.0039 |  | C[C@H]1[C@@H](O)O[C@@H]2O[C@@]3(C)CC[C@H]4[C@H](C)CC[C@@H]1[C@@]24OO3 [ARTENIMOL] |  |  |  | 
